Data on 16 molecules can be found in PubChem BioAssay.

Assay [1] in a line: reducers of endogenous Her2 protein level, primary screen, SKBR3 breast tumor cells, AlphaScreen, ATP viability (AID 461;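 active = Her2 level under about 52% in both replicate screens, with viability over 70% of control, limit read from the data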;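 as to Her2 level: lower value means less Her2 protein in the cells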;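 as to viability: percent of carrier control wells set as 100% viability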). The note with it: 18-24 h, measured here: SKBR3 viability, ATP luminescence, at 10 µM. (In Alpha technology, singlet oxygen from a donor bead excites a nearby acceptor bead.)
Assay [2] deals with Receptor tyrosine-protein kinase erbB-2 (Homo sapiens) (UniProt P04626). Described as above. The note with it: 18-24 h, at 10 µM, stronger effect = lower value.
The nature of assay [3]: SK-BR-3 cell growth inhibitors, pilot screen, 24 h, human (AID 572).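 Also: compound exposure lasted between 18 and 24 h rather than exactly 24 h; 100% = carrier-treated control wells.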 As to conditions: SK-BR-3 viability, CellTiter-Glo luminescence, at 10 µM, stronger effect = lower value. On the technique in general: ATP-based viability assays read luminescence as a measure of living cells.
A short description of assay [4]: HUVEC growth inhibition – cell-based, human, primary screen (AID 575;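 active = viability at or below 30% in both replicate assays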;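 also: 100% = median of untreated cell wells with 0.1% DMSO on each plate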). As to conditions: HUVEC proliferation, CellTiter-Glo luminescence, 72 h; at 10 µM; stronger effect = lower value. The essentials: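 System: primary human umbilical vein endothelial cells; Quantity: 1250 endothelial cells in each well; Buffer or medium: supplemented EBM, 2% fetal bovine serum; Doses: one dose, 10 µM final, 0.1% DMSO; Incubation: 72 h compound incubation; Technique: ATP-based CellTiter-Glo luminescent read; Evaluation: percent of median DMSO-control luminescence; Controls: vehicle and MePR control wells.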

Assay [5] can be described thus: growth inhibitors of H69AR lung tumor, primary screen, human, duplicate replicates (AID 580;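 active = viability at or under a set limit in both replicates, limit being median viability minus 3 SD, cut at about 48% in these data, passing the limit was not always enough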;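 also: 100% = mean luminescence of untreated wells and 0% = no signal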). The note with it: H69AR lung tumor cells viability, ATP luminescence, 72 h; at 10 µM; stronger effect = lower value.
Assay [6] is described as follows: reversal of MRP1-mediated doxorubicin resistance, pilot screen, H69AR cells, doxorubicin co-treatment (AID 601;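 active = viability loss from added drug above about 55%, and viability with drug at most 40%, in both replicates, limit read from the data, passing the limit was not always enough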). As to conditions: CellTiter-Glo, 72 h, at 10 µM; for differential viability (reversal): stronger effect = higher value.
A short description of assay [7]: 384-well plate pilot, post-Golgi transport modulator project, inhibition of yeast transport mutant growth (AID 636; in the data active = inhibition above about 31%). As to conditions: absorbance 615 nm, about 18 h, stronger effect = higher value.
Assay [8] in a line: growth suppression of yeast trafficking mutant, preliminary HTS, modulators of trafficking downstream of Golgi apparatus project, 1536-format plate, OD 615 nm (AID 637; in the data active = inhibition above about 30%). As to conditions: yeast transport mutant growth, absorbance 615 nm, 18 h; stronger effect = higher value.
The mark [9] stands for this setting: H69AR cells + 2 uM doxorubicin, measured here: viability with 2 uM doxorubicin, stronger effect = lower value.
Where [10] appears, read: H69AR cells, compound alone cytotoxicity.

The source made the active and inactive calls.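 The calls were made as follows, unless noted: active = viability at or below 10% of carrier control in both of two separate runs; inconclusive = viability at or below 10% in only one of the two runs; inactive = the rest.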

Receptor tyrosine-protein kinase erbB-2 (Homo sapiens), sequence (P04626 whole entry, looked up): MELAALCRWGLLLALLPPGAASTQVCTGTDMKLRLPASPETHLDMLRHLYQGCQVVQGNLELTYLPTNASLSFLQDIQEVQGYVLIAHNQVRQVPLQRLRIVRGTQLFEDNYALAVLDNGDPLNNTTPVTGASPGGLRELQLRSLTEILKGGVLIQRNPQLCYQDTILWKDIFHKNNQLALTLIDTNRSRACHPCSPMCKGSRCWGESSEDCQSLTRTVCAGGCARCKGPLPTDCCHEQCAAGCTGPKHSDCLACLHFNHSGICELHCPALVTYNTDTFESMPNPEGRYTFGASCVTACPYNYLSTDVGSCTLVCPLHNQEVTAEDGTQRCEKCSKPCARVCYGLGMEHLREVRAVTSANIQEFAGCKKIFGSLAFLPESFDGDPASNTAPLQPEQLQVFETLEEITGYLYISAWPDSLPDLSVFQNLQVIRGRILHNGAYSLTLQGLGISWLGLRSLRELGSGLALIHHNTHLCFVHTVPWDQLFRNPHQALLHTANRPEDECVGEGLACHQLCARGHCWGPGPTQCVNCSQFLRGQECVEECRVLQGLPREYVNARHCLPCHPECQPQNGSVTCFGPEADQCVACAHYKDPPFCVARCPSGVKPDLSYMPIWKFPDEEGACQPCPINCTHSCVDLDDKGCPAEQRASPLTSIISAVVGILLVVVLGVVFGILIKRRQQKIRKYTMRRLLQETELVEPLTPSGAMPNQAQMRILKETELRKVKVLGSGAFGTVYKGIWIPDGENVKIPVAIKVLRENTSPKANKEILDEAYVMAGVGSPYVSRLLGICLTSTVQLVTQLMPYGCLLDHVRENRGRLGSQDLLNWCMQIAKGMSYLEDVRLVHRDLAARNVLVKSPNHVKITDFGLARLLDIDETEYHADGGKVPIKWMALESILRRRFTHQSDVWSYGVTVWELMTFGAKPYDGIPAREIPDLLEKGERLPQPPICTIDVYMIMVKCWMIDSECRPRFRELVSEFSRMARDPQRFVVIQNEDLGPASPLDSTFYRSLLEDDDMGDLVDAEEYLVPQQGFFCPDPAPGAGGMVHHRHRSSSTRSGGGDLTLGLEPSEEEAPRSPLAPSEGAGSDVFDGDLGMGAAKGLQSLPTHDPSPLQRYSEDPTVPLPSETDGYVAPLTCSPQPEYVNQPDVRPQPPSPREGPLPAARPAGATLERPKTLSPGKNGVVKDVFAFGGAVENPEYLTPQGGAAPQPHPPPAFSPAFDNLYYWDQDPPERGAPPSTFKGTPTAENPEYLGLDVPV

Consider `Cc1onc(-c2c(Cl)cccc2Cl)c1C(N)=O`, for which the viability in assay [1] was 103%; in assay [3], 103% (inactive); in assay [4], 100% (inactive); in assay [5], 106% (inactive); in assay [6] (setting [9]), 92.5%; in assay [6] (setting [10]), 106%. Also, the Her2 level in assay [2] was 116% (inactive). For the same molecule, the differential viability (reversal) in assay [6] (H69AR cells + 2 uM doxorubicin) is 13.6% (inactive). In addition, the inhibition is -2.03% (inactive) in assay [7] and -5.08% (inactive) in assay [8].

In the case of `O=C(O)CCCC(=O)Nc1ccc(Br)cc1C(=O)O`, the viability in assay [1] was 95.5%; in assay [3], 95.5% (inactive); in assay [4], 93.8% (inactive); in assay [5], 96.8% (inactive); in assay [6] (setting [9]), 82.4%; in assay [6] (setting [10]) it was 96.8%. For the same molecule, in assay [2], the Her2 level was 90% (inactive). The differential viability (reversal) in assay [6] (H69AR cells + 2 uM doxorubicin) is 14.4% (inactive). For the same molecule, the inhibition was -0.53% (inactive) in assay [7] and -0.16% (inactive) in assay [8].

As for `CN1CCc2nc(SCC(=O)Nc3ccc(F)cc3)c(C#N)cc2C1`, the viability was 90.5% in assay [1]; 90.5% (inactive) in assay [3]; 94.2% (inactive) in assay [4]; 97% (inactive) in assay [5]; 101% in assay [6] (setting [9]); 97% in assay [6] (setting [10]). For the same molecule, in assay [2], the Her2 level was 91.5% (inactive). In addition, the differential viability (reversal) in assay [6] (H69AR cells + 2 uM doxorubicin) was -4.23% (inactive). Also, the inhibition was -5.33% (inactive) in assay [7] and 4.1% (inactive) in assay [8].

Turning to `Cn1cc(C(=O)c2ccc(F)cc2)cc1-c1nc2ccccc2n1C`, the viability in assay [1] is 91%; in assay [3], 91% (inactive); in assay [4] it was 76% (inactive); in assay [5], 102% (inactive); in assay [6] (setting [9]) it was 92%; in assay [6] (setting [10]), 102%. For the same molecule, the Her2 level in assay [2] was 65% (inactive). Moreover, the differential viability (reversal) in assay [6] (H69AR cells + 2 uM doxorubicin) was 10% (inactive). The inhibition was -0.4% (inactive) in assay [7] and 1.64% (inactive) in assay [8].

As for `COc1ccc(-c2nc3c(c(=O)n(C)c(=O)n3C)n2CC2CC(c3ccccc3)=NO2)cc1OC` (stereo not given), the viability in assay [1] is 85.5%; in assay [3], 85.5% (inactive); in assay [4], 63.4% (inactive); in assay [5] it was 6.03% (active); in assay [6] (setting [9]) it was 4.58%; in assay [6] (setting [10]), 6.03%. Further, the Her2 level in assay [2] was 85% (inactive). The differential viability (reversal) in assay [6] (H69AR cells + 2 uM doxorubicin) was 1.44% (inactive). Besides, the inhibition was -6.76% (inactive) in assay [7] and 2.22% (inactive) in assay [8].

For the molecule `CC1(C)CNC(=O)CC(C)(C)N1O`, the viability is 90% in assay [1]; 90% (inactive) in assay [3]; 101% (inactive) in assay [4]; 95.6% (inactive) in assay [5]; 92.6% in assay [6] (setting [9]); 95.6% in assay [6] (setting [10]). Moreover, in assay [2], the Her2 level was 129% (inactive). The differential viability (reversal) in assay [6] (H69AR cells + 2 uM doxorubicin) was 3.01% (inactive). Also, the inhibition in assay [7] was -1.43% (inactive); in assay [8], 0% (inactive).

Consider `O=C(CN1C(=O)c2ccccc2C1=O)NCC1COc2ccccc2O1` (stereo not given), for which the viability in assay [1] was 98%; in assay [3], 98% (inactive); in assay [4], 95.1% (inactive); in assay [5], 102% (inactive); in assay [6] (setting [9]), 97.1%; in assay [6] (setting [10]), 102%. Further, in assay [2], the Her2 level was 110% (inactive). Also, the differential viability (reversal) in assay [6] (H69AR cells + 2 uM doxorubicin) is 5.31% (inactive). Besides, the inhibition was 2.11% (inactive) in assay [7] and 12.5% (inactive) in assay [8].

Consider `O=C(Nc1ccc(CN2CCCCC2)cc1)c1ccc2c(c1)OCO2`, for which the viability in assay [1] was 80.5%; in assay [3], 80.5% (inactive); in assay [4] it was 98.8% (inactive); in assay [5], 91.6% (inactive); in assay [6] (setting [9]), 79.7%; in assay [6] (setting [10]), 91.6%. The Her2 level in assay [2] is 75% (inactive). The differential viability (reversal) in assay [6] (H69AR cells + 2 uM doxorubicin) is 11.9% (inactive). For the same molecule, the inhibition in assay [7] was -2.5% (inactive); in assay [8], -4.44% (inactive).

Regarding `Fc1ccccc1C(c1nnnn1Cc1ccc2c(c1)OCO2)N1CCN(Cc2ccccc2)CC1` (stereo not given), the viability in assay [1] is 121%; in assay [3], 121% (inactive); in assay [4], 69.6% (inactive); in assay [5], 89.3% (inactive); in assay [6] (setting [9]), 96.9%; in assay [6] (setting [10]), 89.3%. In addition, in assay [2], the Her2 level is 88% (inactive). The differential viability (reversal) in assay [6] (H69AR cells + 2 uM doxorubicin) was -7.54% (inactive). Besides, the inhibition was 2.16% (inactive) in assay [7] and -4.13% (inactive) in assay [8].

Take `O=C(c1ccc(Cl)cc1)N(Cc1cccs1)C1CCS(=O)(=O)C1` (stereo not given): the viability was 100% in assay [1]; 100% (inactive) in assay [3]; 117% (inactive) in assay [4]; 89.2% (inactive) in assay [5]; 97.6% in assay [6] (setting [9]); 89.2% in assay [6] (setting [10]). Besides, the Her2 level in assay [2] is 138% (inactive). In assay [6] (H69AR cells + 2 uM doxorubicin), the differential viability (reversal) was -8.41% (inactive). Besides, the inhibition was -3.29% (inactive) in assay [7] and 7.7% (inactive) in assay [8].

As to `CC(C)CCN1CC(C(=O)NCc2ccccc2)CC1=O` (stereo not given), the viability in assay [1] is 88.5%; in assay [3], 88.5% (inactive); in assay [4], 88% (inactive); in assay [5], 92.6% (inactive); in assay [6] (setting [9]) it was 91.2%; in assay [6] (setting [10]), 92.6%. Further, the Her2 level in assay [2] is 87.5% (inactive). The differential viability (reversal) in assay [6] (H69AR cells + 2 uM doxorubicin) was 1.32% (inactive). Moreover, the results for the inhibition in assay [7] and in assay [8] were 1.28% (inactive) and -0.83% (inactive), respectively.

Consider `COc1ccc(OC)c(C2=NOC(C(=O)Nc3cccnc3)C2)c1` (stereo not given), for which the viability in assay [1] is 78.5%; in assay [3] it was 78.5% (inactive); in assay [4], 102% (inactive); in assay [5] it was 88.9% (inactive); in assay [6] (setting [9]) it was 83.2%; in assay [6] (setting [10]) it was 88.9%. Further, the Her2 level in assay [2] was 82% (inactive). The differential viability (reversal) in assay [6] (H69AR cells + 2 uM doxorubicin) was 5.72% (inactive). The inhibition in assay [7] is -1.97% (inactive); in assay [8] it was 1.09% (inactive).

On to `CC(C)CC(=O)CN1C(=O)C2(OCCO2)c2ccccc21`, for which the viability in assay [1] is 93.5%; in assay [3], 93.5% (inactive); in assay [4], 101% (inactive); in assay [5] it was 89.6% (inactive); in assay [6] (setting [9]) it was 95.8%; in assay [6] (setting [10]) it was 89.6%. In addition, in assay [2], the Her2 level was 107% (inactive). Also, in assay [6] (H69AR cells + 2 uM doxorubicin), the differential viability (reversal) was -6.21% (inactive). For the same molecule, the results for the inhibition in assay [7] and in assay [8] were -5.14% (inactive) and 1.83% (inactive), respectively.

Turning to `Cc1sc2nc(CN3CCN(S(=O)(=O)c4cccc5nonc45)CC3)[nH]c(=O)c2c1C`, the viability in assay [1] is 102%; in assay [3], 102% (inactive); in assay [4], 66.4% (inactive); in assay [5], 87.9% (inactive); in assay [6] (setting [9]), 78.4%; in assay [6] (setting [10]), 87.9%. Further, in assay [2], the Her2 level was 93.5% (inactive). Moreover, the differential viability (reversal) in assay [6] (H69AR cells + 2 uM doxorubicin) was 9.52% (inactive). In addition, the inhibition in assay [7] is -6.05% (inactive); in assay [8] it was 0.5% (inactive).

Regarding `CC(C)=CCCC(C)CN(C)CCc1ccccn1` (stereo not given), the viability in assay [1] was 79%; in assay [3], 79% (inactive); in assay [4], 101% (inactive); in assay [5], 98.6% (inactive); in assay [6] (setting [9]) it was 77.3%; in assay [6] (setting [10]) it was 98.6%. Besides, in assay [2], the Her2 level is 97% (inactive). For the same molecule, the differential viability (reversal) in assay [6] (H69AR cells + 2 uM doxorubicin) was 21.2% (inactive). Also, the inhibition in assay [7] is -5.19% (inactive); in assay [8] it was -3.61% (inactive).

Regarding `CN(CC(=O)Nc1ccc2c(c1)OCCO2)S(=O)(=O)c1ccc(Br)s1`, the viability in assay [1] was 90.5%; in assay [3], 90.5% (inactive); in assay [4], 111% (inactive); in assay [5] it was 83.3% (inactive); in assay [6] (setting [9]), 94%; in assay [6] (setting [10]), 83.3%. Besides, in assay [2], the Her2 level is 94.5% (inactive). Further, the differential viability (reversal) in assay [6] (H69AR cells + 2 uM doxorubicin) was -10.7% (inactive). In addition, the inhibition in assay [7] was -2.63% (inactive); in assay [8], -10.8% (inactive).

What is called viability is a read-out of living cells in per cent, often relative to untreated cells. In general, inhibition refers to the change of the read-out against control, counted positive when it falls.
